{
  "source": "paper PMC10586521",
  "about": "(Journal of medicinal chemistry, 2023)",
  "assay_type_in_all_cases": "cell-based",
  "key": {"PLK-1": {"test_system": "PLK-1", "test": "qRT-PCR splice modulation, PLK-1 exon skipping/expression in HCT116 cells", "conditions": "for PLK-1 expression/splicing: HCT116, 24 h, 100-500 nM; for effect on exon 3 inclusion in PLK-1: HCT116, 4 h, ~20 times GI50", "method_in_brief": "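HCT116 (ATCC, mycoplasma-tested, ≤5 passages) in supplemented McCoy's 5a with 0.5% DMSO, exposed 4 h or 24 h (100, 250, 500 nM); untreated control. Total RNA isolated, 1 μg DNase I-treated, cDNA made; qPCR on 5 ng cDNA with primers for intron retention/exon skipping. Cycling: 95 °C 10 min; 40× (95 °C 30 s, 55 °C 60 s, 72 °C 60 s). 2−ΔΔCT vs GAPDH, untreated set to 1.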"}, "[1]": {"test_system": "HCT116 colorectal carcinoma cells", "test": "MTS cell viability / cell growth inhibition assay in HCT116 cells", "conditions": "for GI50: Homo sapiens, HCT-116, 72 h; for fold loss in cell growth inhibitory activity (GI50) compared to 1 / fold less effective (GI50) compared to 17S-FD-895: HCT116 cells, 72 h; for fold loss in cell growth inhibitory activity (GI50) compared to 1: relative to FD-895 (1); for fold less effective (GI50) compared to 17S-FD-895: comparator printed as 17S-FD-895 (1a); for fold loss in activity: comparator not stated, side chain terminus modification"}, "SF2": {"test_system": "SF2", "test": "qRT-PCR, SF2 RNA expression in HCT116 cells", "conditions": "for down regulation of SF2 expression: HCT116, 4 h, ~20 times GI50; for SF2 expression: HCT116, 24 h, 100-500 nM"}, "HCT116 tumor cells": {"test_system": "HCT116 tumor cells", "test": "qRT-PCR splice modulation, overall profile over the gene panel in HCT116 cells", "conditions": "HCT116, 24 h, 100, 250 and 500 nM"}, "DNAJB1": {"test_system": "DNAJB1", "test": "qRT-PCR splice modulation, DNAJB1 intron retention in HCT116 cells", "conditions": "for DNAJB1 intron 2 retention: HCT116, 4 h, ~20 times GI50, relative to 1; for DNAJB1 intron retention: HCT116, 24 h, 100-500 nM, compared to 1"}, "SF3A1": {"test_system": "SF3A1", "test": "qRT-PCR splice modulation, SF3A1 intron retention in HCT116 cells", "conditions": "for SF3A1 intron 6 retention: HCT116, 4 h, ~20 times GI50, relative to 1; for SF3A1 intron retention: HCT116, 24 h, 100-500 nM, compared to 1"}, "SF3B2": {"test_system": "SF3B2", "test": "qRT-PCR splice modulation, SF3B2 intron retention in HCT116 cells"}, "SF3A3": {"test_system": "SF3A3", "test": "qRT-PCR splice modulation, SF3A3 intron retention in HCT116 cells", "conditions": "HCT116, 24 h, 100-500 nM, compared to 1", "method_in_brief": "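HCT116 cells (ATCC, mycoplasma-tested, ≤5 passages), supplemented McCoy's 5a with 0.5% DMSO, treated 24 h at 100, 250 or 500 nM; untreated cells as control. Total RNA extracted, 1 μg DNase I-treated, converted to cDNA; qPCR on 5 ng cDNA using intron-retention primers, 95 °C 10 min then 40 cycles 95/55/72 °C. Levels by 2−ΔΔCT relative to GAPDH, untreated = 1.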"}, "AURKA": {"test_system": "AURKA", "test": "qRT-PCR splice modulation, AURKA exon skipping/expression in HCT116 cells", "conditions": "HCT116, 24 h, 100-500 nM"}, "[2]": {"conditions": "HCT116, 4 h, ~20 times GI50, compared to 1"}, "[3]": {"conditions": "HCT116, 24 h, 100-500 nM, compared to 1"}},
  "data": [
    {"smiles": "CC[C@H](OC)[C@@H](C)[C@H]1O[C@@H]1[C@H](O)[C@H](C)/C=C/C=C(\\C)[C@H]1OC(=O)C[C@H](O)CC[C@@](C)(O)[C@@H](OC(C)=O)/C=C/[C@@H]1C", "note": "[Compound 1, FD-895]", "values": [
      {"measurement": "PLK-1 expression/splicing", "setting": "PLK-1", "value": "weak efficacy"},
      {"measurement": "GI50", "setting": "[1]", "value": "< 10", "unit": "nM"},
      {"measurement": "down regulation of SF2 expression", "setting": "SF2", "value": "highest efficacy"},
      {"measurement": "SF2 expression", "setting": "SF2", "value": "weak efficacy"},
      {"measurement": "overall splicing activity over the genes tested", "setting": "HCT116 tumor cells", "value": "altered the splicing of nearly all genes tested"}
    ]},
    {"smiles": "CC[C@H](OC)[C@@H](C)[C@H]1O[C@@H]1[C@H](O)[C@H](C)/C=C/C=C(\\C)[C@H]1OC(=O)C[C@@H](O)CC[C@@](C)(O)[C@@H](OC(C)=O)/C=C/[C@@H]1C", "note": "[Compound 1a, 3S-FD-895]", "values": [
      {"measurement": "effect on exon 3 inclusion in PLK-1", "setting": "PLK-1", "value": "most potent effect"},
      {"measurement": "GI50", "setting": "[1]", "value": "< 10", "unit": "nM"},
      {"measurement": "DNAJB1 intron 2 retention", "setting": "DNAJB1", "value": "highest level of intron retention"},
      {"measurement": "SF3A1 intron 6 retention", "setting": "SF3A1", "value": "more effective than 1"},
      {"measurement": "SF3B2 intron retention", "setting": "SF3B2; [2]", "value": "improved efficacy"}
    ]},
    {"smiles": "CC[C@H](OC)[C@@H](C)[C@H]1O[C@@H]1[C@H](O)[C@H](C)/C=C/C=C(\\C)[C@H]1OC(=O)C[C@H](O)CC[C@@](C)(O)[C@H](OC(C)=O)/C=C/[C@@H]1C", "note": "[Compound 1b, 7R-FD-895]", "values": [
      {"measurement": "effect on exon 3 inclusion in PLK-1", "setting": "PLK-1", "value": "most potent effect"},
      {"measurement": "fold loss in cell growth inhibitory activity (GI50) compared to 1", "setting": "[1]", "value": 300, "unit": "fold"},
      {"measurement": "overall splicing activity over the genes tested", "setting": "HCT116 tumor cells", "value": "loss of splicing activity"}
    ]},
    {"smiles": "CC[C@H](OC)[C@@H](C)[C@H]1O[C@@H]1[C@H](O)[C@H](C)/C=C/C=C(\\C)[C@@H]1OC(=O)C[C@H](O)CC[C@@](C)(O)[C@@H](OC(C)=O)/C=C/[C@H]1C", "note": "[Compound 1c, 10R,11R-FD-895]", "values": [
      {"measurement": "fold loss in cell growth inhibitory activity (GI50) compared to 1", "setting": "[1]", "value": "21,700 fold"}
    ]},
    {"smiles": "CC[C@H](OC)[C@@H](C)[C@H]1O[C@@H]1[C@@H](O)[C@H](C)/C=C/C=C(\\C)[C@H]1OC(=O)C[C@H](O)CC[C@@](C)(O)[C@@H](OC(C)=O)/C=C/[C@@H]1C", "note": "[Compound 1d, 17S-FD-895]", "values": [
      {"measurement": "PLK-1 expression/splicing", "setting": "PLK-1", "value": "decreased effect"},
      {"measurement": "GI50", "setting": "[1]", "value": "< 10", "unit": "nM"},
      {"measurement": "DNAJB1 intron retention", "setting": "DNAJB1", "value": "decreased level of intron retention"},
      {"measurement": "SF3A1 intron retention", "setting": "SF3A1", "value": "dose dependent-increase intron retention"},
      {"measurement": "SF2 expression", "setting": "SF2", "value": "decreased effect"},
      {"measurement": "SF3B2 intron retention", "setting": "SF3B2; [3]", "value": "dose dependent-increase intron retention"}
    ]},
    {"smiles": "CC[C@H](OC)[C@@H](C)[C@H]1O[C@@H]1[C@H](OC)[C@H](C)/C=C/C=C(\\C)[C@H]1OC(=O)C[C@H](O)CC[C@@](C)(O)[C@@H](OC(C)=O)/C=C/[C@@H]1C", "note": "[Compound 1e, 17-methoxy-FD-895]", "values": [
      {"measurement": "DNAJB1 intron 2 retention", "setting": "DNAJB1", "value": "highest level of intron retention"},
      {"measurement": "SF3A1 intron 6 retention", "setting": "SF3A1", "value": "more effective than 1"},
      {"measurement": "overall splicing activity over the genes tested", "setting": "HCT116 tumor cells", "value": "comparable or slightly reduced splice modulatory activity"},
      {"measurement": "SF3B2 intron retention", "setting": "SF3B2; [2]", "value": "improved efficacy"}
    ]},
    {"smiles": "CC[C@H](OC)[C@@H](C)[C@H]1O[C@@H]1[C@@H](OC)[C@H](C)/C=C/C=C(\\C)[C@H]1OC(=O)C[C@H](O)CC[C@@](C)(O)[C@@H](OC(C)=O)/C=C/[C@@H]1C", "note": "[Compound 1f, 17-methoxy-17S-FD-895]", "values": [
      {"measurement": "fold loss in cell growth inhibitory activity (GI50) compared to 1", "setting": "[1]", "value": 21, "unit": "fold"},
      {"measurement": "SF3A1 intron 6 retention", "setting": "SF3A1", "value": "more effective than 1"}
    ]},
    {"smiles": "CC[C@H](OC)[C@@H](C)[C@H]1O[C@@H]1[C@@H](O)[C@H](C)/C=C/C=C(\\C)[C@H]1OC(=O)C[C@@H](O)CC[C@@](C)(O)[C@@H](OC(C)=O)/C=C/[C@@H]1C", "note": "[Compound 1g, 3S,17S-FD-895]", "values": [
      {"measurement": "PLK-1 expression/splicing", "setting": "PLK-1", "value": "reduced PLK-1 expression"},
      {"measurement": "fold less effective (GI50) compared to 17S-FD-895", "setting": "[1]", "value": 52, "unit": "fold"},
      {"measurement": "fold loss in cell growth inhibitory activity (GI50) compared to 1", "setting": "[1]", "value": 75, "unit": "fold"},
      {"measurement": "DNAJB1 intron 2 retention", "setting": "DNAJB1", "value": "highest level of intron retention"},
      {"measurement": "DNAJB1 intron retention", "setting": "DNAJB1", "value": "expected loss in intron retention"},
      {"measurement": "SF3A3 intron retention", "setting": "SF3A3", "value": "comparable intron retention"},
      {"measurement": "SF3A1 intron retention", "setting": "SF3A1", "value": "expected loss in intron retention"},
      {"measurement": "down regulation of SF2 expression", "setting": "SF2", "value": "highest efficacy"},
      {"measurement": "SF2 expression", "setting": "SF2", "value": "reduced ability to inhibit SF2 expression"},
      {"measurement": "SF3B2 intron retention", "setting": "SF3B2; [2]", "value": "improved efficacy"},
      {"measurement": "SF3B2 intron retention", "setting": "SF3B2; [3]", "value": "expected loss in intron retention"}
    ]},
    {"smiles": "CC[C@H](OC)[C@@H](C)[C@H]1O[C@@H]1[C@@H](O)[C@H](C)/C=C/C=C(\\C)[C@H]1OC(=O)C[C@H](O)CC[C@@](C)(O)[C@H](OC(C)=O)/C=C/[C@@H]1C", "note": "[Compound 1h, 7R,17S-FD-895]", "values": [
      {"measurement": "fold less effective (GI50) compared to 17S-FD-895", "setting": "[1]", "value": 318, "unit": "fold"}
    ]},
    {"smiles": "CC[C@H](OC)[C@@H](C)[C@@H]1O[C@H]1[C@@H](O)[C@H](C)/C=C/C=C(\\C)[C@H]1OC(=O)C[C@H](O)CC[C@@](C)(O)[C@@H](OC(C)=O)/C=C/[C@@H]1C", "note": "[Compound 1i, 17S,18S,19S-FD-895]", "values": [
      {"measurement": "PLK-1 expression/splicing", "setting": "PLK-1", "value": "increased the RNA expression"},
      {"measurement": "fold loss in activity", "setting": "[1]", "value": 100, "unit": "fold"},
      {"measurement": "SF3A1 intron 6 retention", "setting": "SF3A1", "value": "more effective than 1"},
      {"measurement": "overall splicing activity over the genes tested", "setting": "HCT116 tumor cells", "value": "drastic reduction in splicing activity"}
    ]},
    {"smiles": "CC[C@@H](OC)[C@H](C)[C@H]1O[C@@H]1[C@@H](O)[C@H](C)/C=C/C=C(\\C)[C@H]1OC(=O)C[C@H](O)CC[C@@](C)(O)[C@@H](OC(C)=O)/C=C/[C@@H]1C", "note": "[Compound 1j, 17S,20S,21R-FD-895]", "values": [
      {"measurement": "fold loss in activity", "setting": "[1]", "value": 100, "unit": "fold"},
      {"measurement": "SF3A1 intron 6 retention", "setting": "SF3A1", "value": "more effective than 1"},
      {"measurement": "AURKA expression", "setting": "AURKA", "value": "reducing the expression of AURKA at 500 nM"},
      {"measurement": "overall splicing activity over the genes tested", "setting": "HCT116 tumor cells", "value": "splicing profile comparable to 1i"}
    ]}
  ]
}
